Experimental data taken from ChEMBL document CHEMBL4665801, “Pyrazole-Based Lactate Dehydrogenase Inhibitors with Optimized Cell Activity and Pharmacokinetic Properties” (J Med Chem, 2020).
Activity calls are given as the source filed them. No cut-off for these calls is given here.

How the values were obtained:
[1] = molecular target: T1, CYP2B6 (Homo sapiens, UniProt P20813); experiment: Inhibition of CYP2B6 (unknown origin) at 10 uM relative to control; type: ADME
T1 sequence (P20813 whole entry): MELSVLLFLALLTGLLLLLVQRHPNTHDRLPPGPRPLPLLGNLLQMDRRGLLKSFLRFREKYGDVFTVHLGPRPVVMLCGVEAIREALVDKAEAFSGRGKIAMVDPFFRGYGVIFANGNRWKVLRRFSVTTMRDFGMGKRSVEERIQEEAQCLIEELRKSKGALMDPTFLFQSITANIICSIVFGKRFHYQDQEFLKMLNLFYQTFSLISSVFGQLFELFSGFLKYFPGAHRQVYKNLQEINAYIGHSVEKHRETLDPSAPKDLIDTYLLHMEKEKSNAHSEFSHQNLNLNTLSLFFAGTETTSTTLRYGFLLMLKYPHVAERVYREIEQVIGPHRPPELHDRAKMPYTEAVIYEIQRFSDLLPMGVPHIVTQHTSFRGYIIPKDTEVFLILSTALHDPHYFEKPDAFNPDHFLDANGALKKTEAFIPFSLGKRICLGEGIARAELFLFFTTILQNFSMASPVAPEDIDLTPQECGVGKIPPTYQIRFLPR

[2] = molecular target: CYP2C9 (Homo sapiens, UniProt P11712); experiment: Inhibition of CYP2C9 (unknown origin) at 10 uM relative to control; type: ADME
[3] = Half life in mouse plasma; type: ADME, cell-free
Outline: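 Stability in mouse plasma was followed at five time points, with T1/2 derived from parent remaining.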

[4] = system: Mus musculus; experiment: In vivo inhibition of LDH in human A673 cells xenografted athymic nude CrTac:NCr-Foxn1nu mouse assessed as reduction in tumor LDH activity at 50 mg/kg, iv after 1 hr by NADH-based UV-VIS spectrometric method relative to control; type: functional, organism-based
Outline: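 Female athymic nude mice carried SQ A673 flank xenografts (2 million cells) and received a single IV dose of 50 mg/kg in PBS-based vehicle. Four mice per time point were sacrificed at 1, 3, 6 and 24 h. Frozen tumor (10–50 mg) was pulverized and lysed in PBS pH 7.4 with 0.1% Triton X-100 on ice for 1 h. Cleared lysate (10–20 μg) was assayed with 10 mM pyruvate and 0.3 mM final NADH, reading NADH oxidation at 340 nm at 37 °C.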

[5] = molecular target: T2, CYP2C8 (Homo sapiens, UniProt P10632); experiment: Inhibition of CYP2C8 (unknown origin) at 10 uM relative to control; type: ADME
T2 sequence (P10632 whole entry): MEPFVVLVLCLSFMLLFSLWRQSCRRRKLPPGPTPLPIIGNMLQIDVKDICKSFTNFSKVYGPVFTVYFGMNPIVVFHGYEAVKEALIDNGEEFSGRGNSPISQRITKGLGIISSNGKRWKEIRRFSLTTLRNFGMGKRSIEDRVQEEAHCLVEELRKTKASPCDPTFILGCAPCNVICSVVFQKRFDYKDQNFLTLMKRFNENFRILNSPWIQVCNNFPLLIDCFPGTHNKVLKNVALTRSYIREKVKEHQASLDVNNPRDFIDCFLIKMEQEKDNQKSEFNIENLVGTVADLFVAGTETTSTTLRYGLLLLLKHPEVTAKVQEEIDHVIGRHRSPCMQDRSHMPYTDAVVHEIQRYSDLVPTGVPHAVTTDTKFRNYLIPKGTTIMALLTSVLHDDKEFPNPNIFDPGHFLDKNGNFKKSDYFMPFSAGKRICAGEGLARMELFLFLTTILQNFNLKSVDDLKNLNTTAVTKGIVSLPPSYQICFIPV

[6] = AUC last in CD-1 mouse at 40 mg/kg, po and measured up to 24 hrs by LC/MS-MS analysis; type: ADME, organism-based; design: route oral, dose 40 mg/kg, time <=24; settings: in vivo
Outline: (§1)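 Male CD1 mice, 6–8 weeks, about 20–30 g, three per cohort. Dosed PO at 40 or 50 mg/kg, or IV at 10 mg/kg for reference, in PBS with […] (pH 7–8). Dorsal metatarsal blood was taken into heparin at 15 min to 24 h (PO) or 5 min to 24 h (IV). Plasma was frozen and quantified by LC–MS/MS.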

[7] = Cmax in CD-1 mouse at 40 mg/kg, po and measured up to 24 hrs by LC/MS-MS analysis; type: ADME, organism-based; design: route oral, dose 40 mg/kg, time <=24; settings: in vivo; outline: as §1
[8] = Terminal half life in CD-1 mouse at 40 mg/kg, po and measured up to 24 hrs by LC/MS-MS analysis; type: ADME, organism-based; settings: in vivo; outline: as §1
[9] = Oral bioavailability in CD-1 mouse at 40 mg/kg and measured up to 24 hrs by LC/MS-MS analysis; type: ADME, organism-based; settings: in vivo; outline: as §1
[10] = Permeability of compound at pH 7.4 incubated for 30 mins by PAMPA; type: ADME; settings: pH 7.4, 0.5 h
Outline: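 Stirred double-sink PAMPA with GI-tract lipid/dodecane membrane, pH 7.4 on both sides. Compound was diluted from 10 mM DMSO stock to 0.05 mM (0.5% DMSO final), with 30 min permeation at room temperature. Donor and acceptor were read by UV. Results in 10⁻⁶ cm/s.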

[11] = Oral bioavailability in CD-1 mouse at 50 mg/kg and measured up to 24 hrs by LC/MS-MS analysis; type: ADME, organism-based; settings: in vivo
Outline: (§2)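 Male CD1 mice, about 6–8 weeks old and 20–30 g, were dosed PO at 40 or 50 mg/kg in 0.1 M NaOH in PBS, pH 7–8.5, prepared the same day. Three mice per cohort. Dorsal metatarsal vein blood was collected into heparin at 15, 30 min and 1, 2, 4, 8, 12, 24 h. Plasma was spun at 4 °C, frozen at –75 °C and quantified by LC–MS/MS.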

[12] = AUClast in CD-1 mouse at 50 mg/kg, po and measured up to 24 hrs by LC/MS-MS analysis; type: ADME, organism-based; design: route oral, dose 50 mg/kg, time <=24; settings: in vivo; outline: as §2
[13] = molecular target: T3, Cytochrome P450 2C8 (Homo sapiens, UniProt P10632); experiment: Inhibition of CYP2C8 (unknown origin) assessed as inhibitory concentration; type: ADME
T3 sequence (P10632 whole entry): T2 sequence (P10632 whole entry)

[14] = molecular target: T4, Cytochrome P450 2B6 (Homo sapiens, UniProt P20813); experiment: Inhibition of CYP2B6 (unknown origin) assessed as inhibitory concentration; type: ADME
T4 sequence (P20813 whole entry): T1 sequence (P20813 whole entry)

[15] = Cmax in CD-1 mouse at 50 mg/kg, po and measured up to 24 hrs by LC/MS-MS analysis; type: ADME, organism-based; design: route oral, dose 50 mg/kg, time <=24; settings: in vivo; outline: as §2

Sequence of CYP2C9 (P11712 whole entry): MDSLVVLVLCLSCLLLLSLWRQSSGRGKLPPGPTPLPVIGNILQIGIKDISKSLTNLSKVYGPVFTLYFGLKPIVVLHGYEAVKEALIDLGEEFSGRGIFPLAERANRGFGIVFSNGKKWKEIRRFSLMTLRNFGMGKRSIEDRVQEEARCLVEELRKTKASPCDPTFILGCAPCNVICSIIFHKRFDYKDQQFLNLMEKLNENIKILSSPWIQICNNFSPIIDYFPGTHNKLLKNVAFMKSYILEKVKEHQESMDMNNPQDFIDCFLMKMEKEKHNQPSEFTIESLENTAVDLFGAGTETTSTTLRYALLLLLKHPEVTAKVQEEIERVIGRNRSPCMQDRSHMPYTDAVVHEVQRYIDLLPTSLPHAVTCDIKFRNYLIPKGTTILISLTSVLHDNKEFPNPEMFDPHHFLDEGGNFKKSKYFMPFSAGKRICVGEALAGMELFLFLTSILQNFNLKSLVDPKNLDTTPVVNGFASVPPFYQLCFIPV

Row | Compound | inhibition at 10 µM [1] | inhibition at 10 µM [2] | t1/2 [3] | inhibition [4] | inhibition at 10 µM [5] | AUClast [6] | Cmax [7] | beta t1/2 [8] | F [9] | permeability [10] | F [11] | AUClast [12] | INH [13] | INH [14] | Cmax [15]
1 | Cc1ccc(C#Cc2cc(-c3nn(-c4nc(C(=O)O)cs4)c(CC4CC4)c3Cc3ccc(S(N)(=O)=O)c(F)c3)ccc2F)s1 | 46% | 45% | > 4 h | Active | 80% | 31390 ng·h/mL | 5260 ng/mL | 2.78 h | 73.8% | 10.4 10^-6 cm/s | – | – | – | – | –
2 | Cc1ccc(C#Cc2cccc(-c3nn(-c4nc(C(=O)O)cs4)c(CC4CC4)c3Cc3ccc(S(N)(=O)=O)c(F)c3)c2)s1 | – | – | > 4 h | Active | – | – | – | – | – | 2.2 10^-6 cm/s | 64% | 53540 ng·h/mL | 7.5 µM | 14 µM | 8830 ng/mL
